ChEMBL document CHEMBL2069190, “Identification of new γ-hydroxybutenolides that preferentially inhibit the activity of mPGES-1” (Bioorg Med Chem, 2012)
One block for each compound: values may come before it. The source made the active and inactive calls. The calls are words filed in the database; no cut-off is given here.

Key:
A549 [1] = assay: Antiinflammatory activity in human A549 cells assessed as inhibition of IL-1beta-induced mPGES1 expression at 10 uM treated 30 mins prior to IL-1beta challenge measured after 48 hrs by Western blot analysis relative to control; type: functional, cell-based
How it was run: (§1)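 A549 cells (DMEM high glucose, 10% heat-inactivated FCS, penicillin/streptomycin, 37 °C, 5% CO2) pre-incubated 30 min with compound or vehicle (DMSO, 0.3%), then IL-1b (2 ng/mL) added. After 48 h, cells lysed; mPGES-1 protein analysed by Western blot with b-actin as loading control. Bands semi-quantified by densitometry as % of uninhibited DMSO control, mean SD, n = 3.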

Prostaglandin E synthase = target: T1, Prostaglandin E synthase (Homo sapiens, UniProt O14684); assay: Inhibition of mPGES-1-mediated PGE2 formation in IL-1beta-stimulated human A549 cells preincubated for 10 mins measured after 1 min by RP-HPLC analysis; type: cell-based
T1 sequence (O14684 whole entry): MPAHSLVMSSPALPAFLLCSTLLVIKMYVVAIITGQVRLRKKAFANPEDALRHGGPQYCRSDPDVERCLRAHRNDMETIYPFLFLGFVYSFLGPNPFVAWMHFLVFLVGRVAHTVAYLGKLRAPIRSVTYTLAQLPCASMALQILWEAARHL
How it was run: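 Microsomes from A549 cells treated 48 h with 1 ng/mL IL-1b, isolated by sonication and differential centrifugation (10,000×g 10 min, 174,000×g 1 h, 4 °C). Diluted in 0.1 M potassium phosphate pH 7.4 with 2.5 mM glutathione. Pre-incubated with compound or vehicle on ice, then 20 µM PGH2 added. PGE2 measured by RP-HPLC as % of DMSO control, mean S.E., n = 3–4.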

A549 [2] = assay: Antiinflammatory activity in human A549 cells assessed as inhibition of IL-1beta-induced mPGES1 expression at 1 uM treated 30 mins prior to IL-1beta challenge measured after 48 hrs by Western blot analysis relative to control; type: functional, cell-based; how it was run: as §1
[3] = target: T2, Polyunsaturated fatty acid lipoxygenase ALOX12 (Homo sapiens) (UniProt P18054); assay: Inhibition of 12-lipoxygenase in A23187-stimulated human platelets assessed as reduction of 12(S)-H(P)ETE formation preincubated 15 mins by RP-HPLC analysis
T2 sequence (whole entry): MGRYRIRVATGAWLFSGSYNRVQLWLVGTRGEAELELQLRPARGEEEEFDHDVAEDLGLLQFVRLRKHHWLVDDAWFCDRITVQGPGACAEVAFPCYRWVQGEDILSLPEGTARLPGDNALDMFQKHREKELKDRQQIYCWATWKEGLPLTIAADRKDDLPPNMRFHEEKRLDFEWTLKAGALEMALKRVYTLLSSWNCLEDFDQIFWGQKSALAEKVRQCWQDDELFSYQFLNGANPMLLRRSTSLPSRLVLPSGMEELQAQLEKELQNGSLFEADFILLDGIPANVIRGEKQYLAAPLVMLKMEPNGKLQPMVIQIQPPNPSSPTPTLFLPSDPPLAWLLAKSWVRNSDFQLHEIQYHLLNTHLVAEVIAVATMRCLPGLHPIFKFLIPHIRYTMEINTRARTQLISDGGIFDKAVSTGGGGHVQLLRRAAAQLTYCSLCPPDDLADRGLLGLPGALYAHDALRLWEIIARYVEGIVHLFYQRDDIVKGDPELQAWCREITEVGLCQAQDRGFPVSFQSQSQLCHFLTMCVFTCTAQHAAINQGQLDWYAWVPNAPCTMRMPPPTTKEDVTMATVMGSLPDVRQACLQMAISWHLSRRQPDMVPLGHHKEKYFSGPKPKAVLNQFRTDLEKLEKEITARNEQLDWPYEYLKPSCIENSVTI

[4] = target: T3, Polyunsaturated fatty acid 5-lipoxygenase (Homo sapiens) (UniProt P09917); assay: Inhibition of 5-lipoxygenase in A23187-stimulated human PMNL assessed as inhibition of 15-H(p)ETE formation preincubated 15 mins by RP-HPLC analysis
T3 sequence (whole entry): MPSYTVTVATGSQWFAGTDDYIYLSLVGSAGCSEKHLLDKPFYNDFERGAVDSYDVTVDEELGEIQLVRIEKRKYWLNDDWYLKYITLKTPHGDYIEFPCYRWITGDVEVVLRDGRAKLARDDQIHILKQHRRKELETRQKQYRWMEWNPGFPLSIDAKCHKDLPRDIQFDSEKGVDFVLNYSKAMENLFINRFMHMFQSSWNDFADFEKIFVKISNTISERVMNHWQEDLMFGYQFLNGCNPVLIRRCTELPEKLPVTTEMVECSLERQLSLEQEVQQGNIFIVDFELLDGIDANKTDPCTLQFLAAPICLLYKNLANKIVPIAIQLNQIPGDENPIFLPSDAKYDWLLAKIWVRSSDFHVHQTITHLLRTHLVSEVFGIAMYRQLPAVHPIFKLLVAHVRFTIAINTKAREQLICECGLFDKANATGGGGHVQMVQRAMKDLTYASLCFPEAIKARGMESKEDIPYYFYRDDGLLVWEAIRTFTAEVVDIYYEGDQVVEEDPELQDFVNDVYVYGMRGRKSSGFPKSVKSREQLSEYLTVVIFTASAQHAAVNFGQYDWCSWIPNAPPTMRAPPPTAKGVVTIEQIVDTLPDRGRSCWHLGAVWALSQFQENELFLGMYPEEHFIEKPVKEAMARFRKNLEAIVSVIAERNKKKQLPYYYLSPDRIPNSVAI

[5] = target: T4, Prostaglandin G/H synthase 1 (Ovis aries) (UniProt P05979); assay: Inhibition of ovine COX1 at 10 uM preincubated for 5 mins measured after 5 mins
T4 sequence (whole entry): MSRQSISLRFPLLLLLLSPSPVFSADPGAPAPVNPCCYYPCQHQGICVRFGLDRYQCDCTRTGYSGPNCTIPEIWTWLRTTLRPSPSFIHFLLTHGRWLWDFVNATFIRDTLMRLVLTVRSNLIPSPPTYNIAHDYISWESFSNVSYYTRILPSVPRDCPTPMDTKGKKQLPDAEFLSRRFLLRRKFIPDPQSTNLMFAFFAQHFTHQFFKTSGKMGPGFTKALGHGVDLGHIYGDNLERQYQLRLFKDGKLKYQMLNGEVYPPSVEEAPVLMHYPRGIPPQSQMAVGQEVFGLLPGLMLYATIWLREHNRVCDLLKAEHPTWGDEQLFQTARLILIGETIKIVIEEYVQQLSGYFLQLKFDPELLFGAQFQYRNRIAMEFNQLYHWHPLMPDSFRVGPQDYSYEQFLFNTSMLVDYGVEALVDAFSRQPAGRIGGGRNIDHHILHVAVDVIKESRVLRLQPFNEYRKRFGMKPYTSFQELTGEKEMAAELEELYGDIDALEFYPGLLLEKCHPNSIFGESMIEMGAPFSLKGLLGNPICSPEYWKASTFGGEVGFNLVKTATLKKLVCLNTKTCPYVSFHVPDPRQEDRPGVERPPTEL

[6] = Cytotoxicity against mouse […] cells at 10 uM after 24 hrs by MTT assay
[7] = target: T5, Prostaglandin G/H synthase 2 (Homo sapiens) (UniProt P35354); assay: Inhibition of human COX2 at 10 uM preincubated for 5 mins measured after 5 mins
T5 sequence (whole entry): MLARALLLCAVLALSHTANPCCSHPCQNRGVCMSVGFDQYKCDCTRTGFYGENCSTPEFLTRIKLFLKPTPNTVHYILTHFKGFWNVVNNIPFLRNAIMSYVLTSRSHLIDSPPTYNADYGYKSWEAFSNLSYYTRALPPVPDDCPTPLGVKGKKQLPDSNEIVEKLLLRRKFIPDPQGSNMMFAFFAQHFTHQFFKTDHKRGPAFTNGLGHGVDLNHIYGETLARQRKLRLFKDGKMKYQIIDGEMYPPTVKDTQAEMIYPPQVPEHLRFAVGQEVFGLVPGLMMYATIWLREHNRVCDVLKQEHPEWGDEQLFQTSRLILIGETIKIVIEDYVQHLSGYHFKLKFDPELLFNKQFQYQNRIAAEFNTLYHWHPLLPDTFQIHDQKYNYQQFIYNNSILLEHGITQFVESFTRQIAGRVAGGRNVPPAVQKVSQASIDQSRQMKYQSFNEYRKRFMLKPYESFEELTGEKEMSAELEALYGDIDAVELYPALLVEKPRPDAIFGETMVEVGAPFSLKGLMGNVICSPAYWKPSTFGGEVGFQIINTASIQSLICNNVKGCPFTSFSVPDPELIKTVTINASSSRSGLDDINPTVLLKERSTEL

[8] = Inhibition of His-tagged human recombinant cPLA2alpha expressed in baculovirus infected insect sf9 cells assessed as inhibition of arachidonic acid formation after 1 hr by RP-HPLC analysis
[9] = target: T6, Polyunsaturated fatty acid lipoxygenase ALOX15 (Homo sapiens) (UniProt P16050); assay: Inhibition of 15-lipoxygenase in A23187-stimulated human PMNL assessed as inhibition of 15-H(p)ETE formation preincubated 15 mins by RP-HPLC analysis
T6 sequence (whole entry): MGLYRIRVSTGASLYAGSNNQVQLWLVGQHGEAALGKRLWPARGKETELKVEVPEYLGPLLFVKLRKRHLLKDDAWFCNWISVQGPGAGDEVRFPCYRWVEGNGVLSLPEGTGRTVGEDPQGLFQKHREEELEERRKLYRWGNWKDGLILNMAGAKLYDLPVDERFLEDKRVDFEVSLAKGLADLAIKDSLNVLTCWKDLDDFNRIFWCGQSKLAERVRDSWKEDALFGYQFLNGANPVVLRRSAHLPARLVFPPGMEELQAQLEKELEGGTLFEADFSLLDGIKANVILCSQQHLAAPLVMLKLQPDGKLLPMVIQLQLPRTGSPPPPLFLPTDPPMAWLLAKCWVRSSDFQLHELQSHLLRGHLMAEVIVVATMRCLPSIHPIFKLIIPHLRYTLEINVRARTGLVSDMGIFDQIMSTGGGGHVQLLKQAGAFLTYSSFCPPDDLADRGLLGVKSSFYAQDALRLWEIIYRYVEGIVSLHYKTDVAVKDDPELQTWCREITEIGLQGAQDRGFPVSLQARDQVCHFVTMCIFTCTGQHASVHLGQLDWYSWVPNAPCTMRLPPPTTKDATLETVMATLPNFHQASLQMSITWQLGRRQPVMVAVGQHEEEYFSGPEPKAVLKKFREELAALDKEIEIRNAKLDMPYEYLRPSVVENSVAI

[10] = Cytotoxicity against human primary monocytes at 10 uM after 24 hrs by MTT assay; details: monocyte

Compound: O=C1OC(O)C(c2ccc(C(=O)N3CCOCC3)cc2)=C1Br (stereo not drawn)
inhibition (A549 [1]): inactive

Compound: O=C1OC(O)C(c2cccc(C(=O)N3CCCCC3)c2)=C1Br (stereo not drawn)
inhibition (A549 [1]): inactive

Compound: O=C1OC(O)C(c2ccc(C(=O)N3CCCCC3)cc2)=C1Br (stereo not drawn)
inhibition (A549 [1]): inactive

IC50 (Prostaglandin E synthase): 5.6 µM
Compound: O=C1OC(O)C(c2ccc(C(=O)NCc3ccccc3)cc2)=C1Br (stereo not drawn)
inhibition (A549 [1]): inactive

Compound: O=C1OC(O)C(c2cccc(C(=O)N3CCOCC3)c2)=C1Br (stereo not drawn)
inhibition (A549 [1]): inactive

Compound: O=C1OC(O)C(c2cccc(C(=O)Nc3ccccc3)c2)=C1Br (stereo not drawn)
inhibition (A549 [1]): inactive

Compound: O=C1OC(O)C(c2cccc(C(=O)NCc3ccccc3)c2)=C1Br (stereo not drawn)
inhibition (A549 [1]): inactive

Compound: C[C@@H]1C[C@H]2[C@@H]3CCC4=CC(=O)C=C[C@]4(C)[C@@]3(F)[C@@H](O)C[C@]2(C)[C@@]1(O)C(=O)CO
inhibition (A549 [2]): Active

Compound: O=C1OC(O)C(c2cccc(C(=O)N3CCCC3)c2)=C1Br (stereo not drawn)
inhibition (A549 [1]): inactive

Compound: O=C1OC(O)C(c2ccc(C(=O)N3CCNCC3)cc2)=C1Br (stereo not drawn)
inhibition (A549 [1]): inactive

IC50 (Prostaglandin E synthase): > 10 µM
Compound: O=C1OC(O)C(c2cc3ccccc3s2)=C1Br (stereo not drawn)

IC50 (Prostaglandin E synthase): 0.9 µM
inhibition [3]: inactive
inhibition [4]: 22%
inhibition [5]: inactive
inhibition [7]: inactive
inhibition [9]: inactive
Compound: O=C1OC(O)C(c2ccc(C(=O)Nc3ccccc3)cc2)=C1Br (stereo not drawn)
Activity [6]: Non-toxic
inhibition [8]: inactive
Activity [10]: Non-toxic
inhibition (A549 [1]): inactive

Compound: O=C1OC(O)C(c2ccc(C(=O)N3CCCC3)cc2)=C1Br (stereo not drawn)
inhibition (A549 [1]): inactive
